Measured values published in ChEMBL document CHEMBL1240327, “Small molecules enhance autophagy and reduce toxicity in Huntington's disease models” (Nat Chem Biol, 2007).
Active and inactive are the calls of the source.

Assays:
Saccharomyces bayanus [1] = assay: Inhibition of rapamycin-mediated cytostatic effect in Saccharomyces bayanus after 48 to 96 hrs; assay type: functional
Saccharomyces cerevisiae [2] = assay: Inhibition of 50 nM rapamycin-mediated cytostatic effect in yeast BY4742 after 48 to 96 hrs; assay type: functional, organism-based
Saccharomyces mikatae [3] = assay: Inhibition of rapamycin-mediated cytostatic effect in Saccharomyces mikatae after 48 to 96 hrs; assay type: functional
Saccharomyces cerevisiae [4] = assay: Inhibition of rapamycin-mediated cytostatic effect in yeast RM11-1a after 48 to 96 hrs; assay type: functional
Saccharomyces paradoxus [5] = assay: Inhibition of rapamycin-mediated cytostatic effect in Saccharomyces paradoxus after 48 to 96 hrs; assay type: functional
Saccharomyces cerevisiae [6] = assay: Enhancement of nocodazole-mediated cytostatic effect in yeast BY4742 after 48 to 96 hrs; assay type: functional, organism-based
PC-12 [7] = assay: Enhancement of rapamycin-induced clearance of alpha-synuclein A53T mutant protein in rat PC12 cells at 43 uM after 8 hrs by immunoblotting; assay type: functional, cell-based
Procedure, shortened: (§1)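 Inducible PC12 A53T α-synuclein line (1 μg/ml doxycycline, 48 h, then switched off). Compound given alone or with 0.2 μM rapamycin over an 8 h switch-off period. Read-out is anti-HA immunoblot with densitometry relative to actin, n=3, control as 100 %.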

Saccharomyces paradoxus [8] = assay: Enhancement of rapamycin-mediated cytostatic effect in Saccharomyces paradoxus after 48 to 96 hrs; assay type: functional
[9] = target: Serine/threonine-protein kinase mTOR (Homo sapiens) (UniProt P42345); assay: Inhibition of mTOR phosphorylation expressed in african green monkey COS7 cells at 47 uM by Western blot analysis; assay type: cell-based; details: COS-7
PC-12 [10] = assay: Enhancement of autophagy in rat PC12 cells assessed as decrease in alpha-synuclein A53T mutant level at 47 uM by immunoblotting; assay type: functional, cell-based
Procedure, shortened: (§2)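 Stable PC12 line with doxycycline-inducible HA-tagged A53T α-synuclein; induced with 1 μg/ml doxycycline for 48 h, then doxycycline removed. Compounds added during the 24 h switch-off period, from 5 mg ml⁻¹ DMSO stock diluted 1:20000, 1:4000 or 1:400. HA immunoblot, densitometry relative to actin; control set to 100 %; three independent experiments, factorial ANOVA.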

Saccharomyces bayanus [11] = assay: Enhancement of rapamycin-mediated cytostatic effect in Saccharomyces bayanus after 48 to 96 hrs; assay type: functional
COS-7 [12] = assay: Effect on ATg7 level in african green monkey COS7 cells at 47 uM after 24 hrs by immunoblotting; assay type: functional, cell-based; details: Chlorocebus aethiops
COS-7 [13] = assay: Effect on ATg5 level in african green monkey COS7 cells at 47 uM after 24 hrs by immunoblotting; assay type: functional, cell-based; details: Chlorocebus aethiops
COS-7 [14] = assay: Effect on ATg12 level in african green monkey COS7 cells at 47 uM after 24 hrs by immunoblotting; assay type: functional, cell-based; details: Chlorocebus aethiops
Saccharomyces cerevisiae [15] = assay: Enhancement of CHX-mediated cytostatic effect in yeast BY4742 after 48 to 96 hrs; assay type: functional, organism-based
Saccharomyces cerevisiae [16] = assay: Enhancement of anisomycin-mediated cytostatic effect in yeast BY4742 after 48 to 96 hrs; assay type: functional, organism-based
PC-12 [17] = assay: Enhancement of rapamycin-induced clearance of alpha-synuclein A53T mutant protein in rat PC12 cells at 140 uM after 8 hrs by immunoblotting; assay type: functional, cell-based; procedure, shortened: as §1
[18] = target: Huntingtin (Homo sapiens) (UniProt P42858); assay: Inhibition of EGFP-tagged huntingtin aggregation expressed in african green monkey COS7 cells at 140 uM after 24 hrs by […] in presence of 0.2 uM rapamycin; assay type: cell-based; details: COS-7
Huntingtin (Homo sapiens), sequence (P42858 whole entry): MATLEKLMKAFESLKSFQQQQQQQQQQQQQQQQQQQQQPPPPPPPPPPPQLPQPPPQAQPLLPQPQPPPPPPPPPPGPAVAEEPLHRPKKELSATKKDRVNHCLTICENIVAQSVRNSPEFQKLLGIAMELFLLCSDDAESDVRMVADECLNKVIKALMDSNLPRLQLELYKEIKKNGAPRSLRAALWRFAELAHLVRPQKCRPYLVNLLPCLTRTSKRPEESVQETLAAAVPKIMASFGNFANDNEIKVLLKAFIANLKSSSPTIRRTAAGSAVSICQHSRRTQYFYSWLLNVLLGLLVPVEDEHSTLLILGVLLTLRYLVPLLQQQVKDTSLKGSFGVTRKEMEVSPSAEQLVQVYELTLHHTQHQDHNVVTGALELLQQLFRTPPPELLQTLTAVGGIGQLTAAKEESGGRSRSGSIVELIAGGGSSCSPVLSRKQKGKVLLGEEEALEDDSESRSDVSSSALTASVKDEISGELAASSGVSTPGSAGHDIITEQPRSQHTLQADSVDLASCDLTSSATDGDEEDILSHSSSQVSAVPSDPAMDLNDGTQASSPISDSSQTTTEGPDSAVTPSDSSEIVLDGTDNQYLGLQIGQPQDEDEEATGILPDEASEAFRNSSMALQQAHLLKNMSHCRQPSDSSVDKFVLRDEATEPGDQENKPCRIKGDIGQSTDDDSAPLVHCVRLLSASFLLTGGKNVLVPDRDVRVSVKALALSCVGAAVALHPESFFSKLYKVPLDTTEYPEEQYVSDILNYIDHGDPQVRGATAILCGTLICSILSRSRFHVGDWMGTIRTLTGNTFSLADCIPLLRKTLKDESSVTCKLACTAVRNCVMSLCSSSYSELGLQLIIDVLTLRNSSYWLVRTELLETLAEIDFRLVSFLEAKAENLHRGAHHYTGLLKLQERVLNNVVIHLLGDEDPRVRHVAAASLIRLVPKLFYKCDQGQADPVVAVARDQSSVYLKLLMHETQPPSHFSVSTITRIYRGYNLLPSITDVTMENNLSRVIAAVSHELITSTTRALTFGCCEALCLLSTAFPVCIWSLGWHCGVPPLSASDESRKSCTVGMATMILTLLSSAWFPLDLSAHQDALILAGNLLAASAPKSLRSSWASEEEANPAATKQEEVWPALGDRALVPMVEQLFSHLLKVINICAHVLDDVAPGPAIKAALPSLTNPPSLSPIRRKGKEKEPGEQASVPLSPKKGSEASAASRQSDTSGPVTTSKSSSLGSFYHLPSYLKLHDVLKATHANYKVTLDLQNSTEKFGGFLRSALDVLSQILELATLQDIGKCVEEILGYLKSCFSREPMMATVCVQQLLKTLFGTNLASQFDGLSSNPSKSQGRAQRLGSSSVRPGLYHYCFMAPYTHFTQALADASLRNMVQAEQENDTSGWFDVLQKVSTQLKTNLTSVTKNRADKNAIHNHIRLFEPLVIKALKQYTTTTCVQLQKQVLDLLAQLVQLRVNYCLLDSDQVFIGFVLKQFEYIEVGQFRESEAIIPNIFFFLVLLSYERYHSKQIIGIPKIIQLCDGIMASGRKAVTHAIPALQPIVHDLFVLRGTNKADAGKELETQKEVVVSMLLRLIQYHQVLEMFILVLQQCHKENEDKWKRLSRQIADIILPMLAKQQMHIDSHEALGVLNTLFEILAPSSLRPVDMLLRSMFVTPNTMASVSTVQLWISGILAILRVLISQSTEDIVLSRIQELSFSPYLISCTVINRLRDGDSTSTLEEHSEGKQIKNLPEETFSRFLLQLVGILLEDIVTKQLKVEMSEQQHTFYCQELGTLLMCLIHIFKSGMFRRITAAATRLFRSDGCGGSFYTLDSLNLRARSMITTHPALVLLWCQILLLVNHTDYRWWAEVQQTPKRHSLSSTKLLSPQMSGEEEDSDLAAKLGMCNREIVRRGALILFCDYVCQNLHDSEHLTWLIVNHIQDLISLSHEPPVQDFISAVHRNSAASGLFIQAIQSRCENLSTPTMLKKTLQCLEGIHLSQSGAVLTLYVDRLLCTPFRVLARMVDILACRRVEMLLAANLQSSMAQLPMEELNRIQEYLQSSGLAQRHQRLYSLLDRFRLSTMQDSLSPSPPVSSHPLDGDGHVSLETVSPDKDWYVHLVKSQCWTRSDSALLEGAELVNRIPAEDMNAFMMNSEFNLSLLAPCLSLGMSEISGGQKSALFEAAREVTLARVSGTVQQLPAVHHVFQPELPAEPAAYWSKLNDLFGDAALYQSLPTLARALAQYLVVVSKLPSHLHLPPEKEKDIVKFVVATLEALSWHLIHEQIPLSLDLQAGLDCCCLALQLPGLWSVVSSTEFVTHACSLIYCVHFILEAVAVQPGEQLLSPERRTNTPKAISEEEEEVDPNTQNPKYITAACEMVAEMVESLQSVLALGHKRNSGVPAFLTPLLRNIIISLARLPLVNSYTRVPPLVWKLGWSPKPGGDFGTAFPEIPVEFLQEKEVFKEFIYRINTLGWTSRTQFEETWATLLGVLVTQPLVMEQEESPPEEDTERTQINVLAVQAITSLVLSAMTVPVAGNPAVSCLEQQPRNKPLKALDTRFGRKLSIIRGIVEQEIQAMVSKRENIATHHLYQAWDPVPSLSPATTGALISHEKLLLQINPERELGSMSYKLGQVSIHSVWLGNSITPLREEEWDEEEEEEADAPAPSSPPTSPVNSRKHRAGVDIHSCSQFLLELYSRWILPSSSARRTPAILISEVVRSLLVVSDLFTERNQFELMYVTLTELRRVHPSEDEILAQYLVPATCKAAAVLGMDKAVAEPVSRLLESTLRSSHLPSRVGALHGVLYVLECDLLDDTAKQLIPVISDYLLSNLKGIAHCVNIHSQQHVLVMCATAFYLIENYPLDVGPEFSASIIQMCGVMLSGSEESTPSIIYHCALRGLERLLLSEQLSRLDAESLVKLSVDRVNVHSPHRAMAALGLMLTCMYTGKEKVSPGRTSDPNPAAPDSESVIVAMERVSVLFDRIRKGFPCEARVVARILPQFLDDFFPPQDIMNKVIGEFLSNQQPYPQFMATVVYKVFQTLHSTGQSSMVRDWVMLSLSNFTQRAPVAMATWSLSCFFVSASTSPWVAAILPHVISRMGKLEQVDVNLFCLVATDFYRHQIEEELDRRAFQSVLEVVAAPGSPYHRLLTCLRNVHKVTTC

COS-7 [19] = assay: Effect on ATg6 level in african green monkey COS7 cells at 47 uM after 24 hrs by immunoblotting; assay type: functional, cell-based; details: Chlorocebus aethiops
Drosophila melanogaster [20] = assay: Toxicity against Drosophila melanogaster Huntington's disease model at 100 uM; assay type: organism-based; details: in vivo
PC-12 [21] = assay: Enhancement of autophagy in rat PC12 cells assessed as decrease in alpha-synuclein A53T mutant level at 5 mg/ml by densitometry; assay type: functional, cell-based; procedure, shortened: as §2
[22] = target: Huntingtin (Homo sapiens) (UniProt P42858); assay: Inhibition of EGFP-tagged huntingtin aggregation expressed in african green monkey COS7 cells at 47 uM after 48 hrs by […]; assay type: cell-based; details: COS-7
HeLa [23] = assay: Induction of autophagy in human HeLa cells harboring MAP1LC3 gene at 47 uM after 24 hrs by DAPI staining-based fluorescence microscopy; assay type: functional, cell-based
Procedure, shortened: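 Stable EGFP-LC3 HeLa cells treated 24 h. EGFP-positive autophagic vesicles were imaged by confocal microscopy with DAPI nuclear counterstain.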

[24] = Cytotoxicity against african green monkey COS7 cells at 47 uM after 24 hrs by FACS analysis; assay type: cell-based; details: chlorocebus aethiops, cos-7, 24 h
Saccharomyces cerevisiae [25] = assay: Enhancement of rapamycin-mediated cytostatic effect in yeast RM11-1a after 48 to 96 hrs; assay type: functional
Saccharomyces cerevisiae [26] = assay: Enhancement of tunicamycin-mediated cytostatic effect in yeast BY4742 after 48 to 96 hrs; assay type: functional, organism-based
COS-7 [27] = assay: Increase in conjugated Atg12-Atg5 level in african green monkey COS7 cells at 47 uM after 24 hrs by immunoblotting; assay type: functional, cell-based; details: Chlorocebus aethiops
[28] = target: Huntingtin (Mus musculus) (UniProt P42859); assay: Inhibition of EGFP-tagged huntingtin aggregation in Atg5-deficient MEF at 47 uM after 48 hrs by Western blot analysis
HeLa [29] = assay: Inhibition of proteasome activity in human HeLa cells assessed as induction of ubiquitinG76V-EGFP reporter level at 47 uM after 24 hrs by immunoblotting
Drosophila melanogaster [30] = assay: Neuroprotective activity in Drosophila melanogaster Huntington's disease model harboring huntington protein mutant assessed as protection against neurodegeneration at 100 uM; assay type: functional, organism-based
[31] = target: Huntingtin (Homo sapiens) (UniProt P42858); assay: Inhibition of EGFP-tagged huntingtin expressed in african green monkey COS7 cells assessed as protection against protein-induced cell death at 47 uM after 48 hrs by Western blot analysis; assay type: cell-based; details: COS-7
Saccharomyces cerevisiae [32] = assay: Enhancement of menadione-mediated cytostatic effect in yeast BY4742 after 48 to 96 hrs; assay type: functional, organism-based
HeLa [33] = assay: Increase in MAP1LC3 level in bafilomycin A1-treated human HeLa cells at 47 uM treated fro 24 hrs before bafilomycin A1 challenge by immunoblotting analysis; assay type: functional, cell-based
Procedure, shortened: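 HeLa cells stably expressing EGFP-LC3 were pretreated with compound for 24 h, then given 200 nM bafilomycin A1 for 4 h. EGFP-LC3-II was measured by anti-EGFP immunoblot with densitometry relative to actin, from three independent experiments.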

[34] = target: Huntingtin (Mus musculus) (UniProt P42859); assay: Inhibition of EGFP-tagged huntingtin aggregation in MEF harboring Atg5 gene at 47 uM after 48 hrs by Western blot analysis
Saccharomyces mikatae [35] = assay: Enhancement of rapamycin-mediated cytostatic effect in Saccharomyces mikatae after 48 to 96 hrs; assay type: functional
Saccharomyces cerevisiae [36] = assay: Enhancement of 20 nM rapamycin-mediated cytostatic effect in yeast BY4742 after 48 to 96 hrs; assay type: functional, organism-based
PC-12 [37] = assay: Enhancement of autophagy in rat PC12 cells assessed as decrease in alpha-synuclein A53T mutant level at 43 uM by immunoblotting; assay type: functional, cell-based; procedure, shortened: as §2
Saccharomyces cerevisiae [38] = assay: Inhibition of 25 nM rapamycin-mediated cytostatic effect in yeast BY4742 at sub-lethal concentration after 48 to 96 hrs; assay type: functional, organism-based

S=C(S)OC1CC2CC1C1CCCC21 (stereo not drawn)
0.412 µM: EC50 (Saccharomyces cerevisiae [2])
active: inhibition (Saccharomyces bayanus [1]) | inhibition (Saccharomyces mikatae [3]) | inhibition (Saccharomyces cerevisiae [4]) | inhibition (Saccharomyces paradoxus [5])

Nn1cnc2c(c1=O)C1(CCCC1)Cc1ccccc1-2
Non-toxic: Activity (Drosophila melanogaster [20]) | Activity [24]
active: Activity (Saccharomyces cerevisiae [6]) | Activity (PC-12 [7]) | Activity (Saccharomyces paradoxus [8]) | Activity (PC-12 [10]) | Activity (Saccharomyces bayanus [11]) | Activity (Saccharomyces cerevisiae [15]) | Activity (Saccharomyces cerevisiae [16]) | Activity (PC-12 [17]) | inhibition [18] | Activity (PC-12 [21]) | inhibition [22] | Activity (HeLa [23]) | Activity (Saccharomyces cerevisiae [25]) | Activity (Saccharomyces cerevisiae [26]) | Activity (Drosophila melanogaster [30]) | inhibition [31] | Activity (Saccharomyces cerevisiae [32]) | Activity (HeLa [33]) | Activity (Saccharomyces mikatae [35]) | Activity (PC-12 [37])
inactive: inhibition [9] | Activity (COS-7 [12]) | Activity (COS-7 [13]) | Activity (COS-7 [14]) | Activity (COS-7 [19]) | Activity (COS-7 [27]) | inhibition [28] | inhibition (HeLa [29]) | inhibition [34]
4.9 µM: EC50 (Saccharomyces cerevisiae [36])

COc1ccc(C[C@H]2NC[C@H](O)[C@H]2OC(C)=O)cc1
inactive: inhibition (Saccharomyces cerevisiae [38])
